Assay outcomes: PubChem BioAssay, several laboratories
HKDC1 inh: HKDC1 hexokinase inhibitors, primary screen, biochemical, fluorescence, uHTS | recombinant HKDC1, G6PDH/diaphorase resazurin coupled fluorescence | 340,000 compounds, 0.16% hits | AID 493160, 2011 | inhibition, % at 20 µM | Q2TB90;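 active = inhibition above about 35% when tested at 20 µM, limit read from the data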
Target sequence (Q2TB90 whole entry, looked up): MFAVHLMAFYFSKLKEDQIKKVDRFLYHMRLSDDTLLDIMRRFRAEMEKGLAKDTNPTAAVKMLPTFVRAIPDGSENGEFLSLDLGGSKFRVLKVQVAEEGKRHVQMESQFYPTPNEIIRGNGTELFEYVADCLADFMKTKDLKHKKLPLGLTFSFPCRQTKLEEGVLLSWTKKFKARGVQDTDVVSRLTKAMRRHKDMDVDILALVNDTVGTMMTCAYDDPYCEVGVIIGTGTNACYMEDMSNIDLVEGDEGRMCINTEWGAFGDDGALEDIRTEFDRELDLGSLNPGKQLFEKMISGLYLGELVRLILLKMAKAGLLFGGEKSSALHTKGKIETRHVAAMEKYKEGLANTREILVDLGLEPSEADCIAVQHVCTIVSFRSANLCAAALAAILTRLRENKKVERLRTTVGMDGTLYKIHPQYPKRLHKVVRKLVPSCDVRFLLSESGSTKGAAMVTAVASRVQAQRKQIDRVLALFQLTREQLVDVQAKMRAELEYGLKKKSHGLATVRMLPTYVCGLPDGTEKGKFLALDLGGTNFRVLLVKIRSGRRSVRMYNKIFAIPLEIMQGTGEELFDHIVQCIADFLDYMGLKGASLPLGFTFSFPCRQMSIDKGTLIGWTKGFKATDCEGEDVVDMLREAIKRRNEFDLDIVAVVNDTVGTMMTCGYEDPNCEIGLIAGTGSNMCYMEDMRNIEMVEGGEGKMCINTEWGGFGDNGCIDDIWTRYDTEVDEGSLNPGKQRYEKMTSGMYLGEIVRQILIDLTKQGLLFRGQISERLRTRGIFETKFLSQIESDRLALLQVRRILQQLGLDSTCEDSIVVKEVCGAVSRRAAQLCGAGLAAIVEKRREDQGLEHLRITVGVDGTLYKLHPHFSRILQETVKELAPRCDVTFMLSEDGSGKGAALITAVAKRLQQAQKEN
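Material – in-house recombinant HK5 (HKDC1) enzyme · Quantity – HKDC1 at 5 µg/mL · Buffer or medium – pH 8.0 Tris buffer with 10 mM MgCl2 · Reagent – glucose with 1 mM ATP · Dosing – single 20 µM dose · Times – reaction time 90 min, room temperature, protected from light · Technique – resorufin fluorescence at 613 nm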
Hsp70 act: Hsp70 transcriptional activators, primary screen, cell-based, HeLa, Hsp70 promoter luciferase, luminescence, 10 µM | HeLa Hsp70 promoter luciferase reporter; scaled: vehicle 0, proteasome-inhibitor control 100% | activation, % at 10 µM | 200,000 compounds, 0.04% hits | AID 1203, 2008;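 active = activation above the mean across all tested compounds plus 3 SD, cutoff set per campaign, cut at about 5.5% in these data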
HSF1 activator: HSF-1 activators, primary screen, NIH3T3-HGL cells, MG132 stress, luminescence, single point. activation, % at 9 µM. NIH3T3-HGL HSF-1 luciferase reporter, 8 h; 100% = twice DMSO control signal. 300,000 compounds, 1.7% hits;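 active = mean replicate activation of at least 50% with a set share of replicates each reaching 50%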
HSF1 inh: HSF1 inhibitors in luciferase reporter cells, primary screen, cell-based, NIH3T3, luminescence. NIH3T3-HGL HSE-luciferase, MG132-induced, luminescence 8 h; stronger effect = lower value. activity change, negative = inhibition, % at 7.5 µM (by protocol). 300,000 compounds, 0.77% hits;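 active = more than half of replicate wells show activity change below -50%, luminescence cut by over half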;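 also: luciferase reports HSF-1 transcriptional activity via heat shock element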
Tb hexokinase: Trypanosoma brucei hexokinase 1 inhibitors, primary screen, biochemical, G6PDH-coupled NADH absorbance, MLSCN library; recombinant TbHK1, G6PDH-coupled NADH A340; inhibition, % at 10 µM; 220,000 compounds, 0.11% hits; AID 1430, 2008;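 active = inhibition of 50% or more in the single-dose primary screen; inactive = inhibition below 50%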
HSP90 refold inh: HSP90 inhibitors, primary screen, cell lysate, luminescence | 290,000 compounds, 0.91% hits | inhibition, % at 5.6 µM | Rabbit reticulocyte lysate, luciferase refolding luminescence, 3 h;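 active = inhibition above the screen-wide mean plus 3 SD, computed separately per campaign, cut at about 16% in these data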;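 also: inhibitors lower the luminescence because luciferase stays unfolded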
Each line names hits and unclear results; the compound was inactive in the other large screens. Most compounds without a hit are left out; they make up all but 3.1% or so of the library.

Cc1cc2ccccc2n1CCNC(=O)C1CC1	none (no result: Hsp70 act, Tb hexokinase)
CCN(CC)c1ccc(/C=C/c2nc3ccccc3s2)cc1	HSF1 inh -82.0, HSP90 refold inh 66.9 (no result: HKDC1 inh)
C#CC(=O)N(c1cc(OC)ccc1OC)C(C(=O)NC1CCCC1)c1cccs1 (centres undefined)	HSF1 inh -90.1
COc1cccc(C2c3c(oc4ccccc4c3=O)C(=O)N2Cc2ccco2)c1 (centres undefined)	HSF1 activator 58.7 (no result: Hsp70 act, Tb hexokinase, HSP90 refold inh)
O=S1(=O)CCOCCCN1Cc1ccccc1	none (no result: Hsp70 act, Tb hexokinase)
CN(CCOc1ccccc1)C(=O)C1CCC(=O)N(CCc2ccc(Cl)cc2)C1 (centres undefined)	HSF1 activator 59 (no result: Hsp70 act, Tb hexokinase)
COc1cccc(-c2ncc3ccccc3c2COC(=O)c2ccc(F)cc2)c1	none (no result: Hsp70 act, HSF1 activator, HSF1 inh, Tb hexokinase, HSP90 refold inh)
C#CCOCCOCCOCCNc1nc(N2CCN(C(=O)CCCCCCCCCCNC(=O)[C@H](CO)n3cc(CCCSC)nn3)CC2)nc(N2CCN(C(=O)CCCCCCCCCCNC(=O)[C@H](CCCCN)n3cc(C[C@@H](C)CC)nn3)CC2)n1	HSF1 inh -85.0 (no result: HKDC1 inh, Hsp70 act, Tb hexokinase, HSP90 refold inh)
O=C(CCN1C(=O)/C(=C/c2ccccc2F)SC1=S)NC1C=CS(=O)(=O)C1 (centres undefined)	none (no result: Hsp70 act, Tb hexokinase)
O=C(Cn1ccc2ccccc2c1=O)NCC(=O)N1CCN(c2ccccc2F)CC1	none (no result: Hsp70 act, Tb hexokinase)
COc1ccc(/C=C2\CN(Cc3ccccc3)C/C(=C\c3ccc(OC)c(O)c3)C2=O)cc1O	HSF1 activator 91, HSP90 refold inh 18 (no result: Hsp70 act, Tb hexokinase)
Cc1cc(NC(=O)CN2C(=O)NC(C)(c3ccccc3)C2=O)no1 (centres undefined)	none
COC(=O)c1sc(NC(=S)NC(=O)c2ccccc2F)nc1C	none
CCCCN1C(=O)/C(=C2\SC(N3CCCCC3)=NC2=O)c2ccccc21	HSF1 activator 51.4
COc1cc(NC(=S)N2CCCC2)cc(OC)c1	HSP90 refold inh 16.6 (no result: Hsp70 act, HSF1 activator, HSF1 inh, Tb hexokinase)
COCCNC(=O)c1cc(-c2ccc(-c3ccccc3)cc2)nc2ccccc12	HSF1 activator 64 (no result: Hsp70 act, Tb hexokinase)
COc1ccc(/C=C2\CCc3ccccc3C2=O)cc1OC	HSF1 activator 68
O=C(N/N=C/c1cc([N+](=O)[O-])ccc1O)NC12CC3CC(CC(C3)C1)C2	HSF1 inh -50
O=C(N/N=C/c1ccccn1)c1cc([N+](=O)[O-])cc([N+](=O)[O-])c1	none
COc1cc(OC)cc(OC(=O)C2CCN(C(=O)c3ccc(F)cc3)CC2)c1	none (no result: Hsp70 act, Tb hexokinase, HSP90 refold inh)
CCN(CC)S(=O)(=O)c1cc([N+](=O)[O-])ccc1NNC(=O)Nc1ccc(F)cc1	none
CC(C)(C)OC(=O)N1CCCC(C(=O)Nc2ccc(C(=O)NCc3ccccc3)cc2)C1 (centres undefined)	none (no result: Hsp70 act, HSF1 activator, HSF1 inh, Tb hexokinase, HSP90 refold inh)
COc1ccc(/C=C2\CCC/C(=C\c3ccc(OC)c(OC)c3OC)C2=O)c(OC)c1OC	HSF1 activator 53 (no result: Hsp70 act, Tb hexokinase)
Cc1cccc(OCC(=O)O/N=C(\N)c2ccccn2)c1	none
CC(=O)Nc1ccccc1OC(C)C(=O)N1CC(C)CC(C)C1 (centres undefined)	HSF1 activator 113.6 (no result: Hsp70 act)
COc1nnc(-c2ccc(C(=O)N3C[C@@H]4C[C@H](C3)c3cccc(=O)n3C4)cc2)c2ccccc12	HSF1 inh -58.3
CN(CC(=O)Nc1ccccc1Br)C(=O)c1ccccc1-c1nc2ccccc2s1	none (no result: Hsp70 act, Tb hexokinase)
O=C(COC(=O)/C=C/c1ccc(F)cc1)Nc1ccc(S(=O)(=O)N2CCOCC2)cc1	none (no result: Hsp70 act, HSF1 activator, HSF1 inh, Tb hexokinase, HSP90 refold inh)
COc1ccccc1CCC(=O)OCC(=O)Nc1c(Br)cc(C)cc1Br	HSF1 activator 61 (no result: Hsp70 act, Tb hexokinase)
C(=N\NC1=Nc2cccc3cccc1c23)/c1ccccn1	HSF1 inh -71.3
CCN(/C=N/c1sc2c(c1C#N)CCCCC2)CC	HSF1 activator 59.9
COC(=O)CNc1c(-c2ccccc2)nc2ccc(Br)cn12	HSF1 activator 51
CC(C)(C)c1ccc(C(=O)NCc2ccccc2)cc1	none
COc1cc(NC(=O)CSc2nnc(-c3ccncc3)o2)cc(OC)c1OC	none (no result: Hsp70 act, Tb hexokinase)
O=C(CSc1nnc(-c2ccc(O)cc2)o1)NNC(=O)c1ccncc1	none (no result: Hsp70 act, Tb hexokinase)
COc1ccc(N=c2oc3c(OC)cccc3cc2C(=O)NCc2ccco2)cc1OC	none (no result: HSF1 activator, HSF1 inh)
CCOC(=O)Cc1csc(NC(=O)Nc2cccs2)n1	HSF1 inh -57 (no result: Hsp70 act, Tb hexokinase)
O=C(Nc1ccc2c(c1)OCO2)c1ccccc1	HSF1 activator 58.1 (no result: Hsp70 act, Tb hexokinase)
Cn1c(SCC(=O)NCc2ccco2)nnc1-c1cccs1	HSF1 activator 55
CC(=O)Oc1ccc2occ(C(=O)c3ccccc3)c2c1	HSF1 activator 63 (no result: Hsp70 act, Tb hexokinase, HSP90 refold inh)
CC1(CCC(=O)O)C(=O)CCC2C1CCC1(C)C2CCC1(C)O (centres undefined)	none (no result: Hsp70 act, HSF1 activator, HSF1 inh, Tb hexokinase, HSP90 refold inh)
Cc1ccc(C(=O)C(C(=O)/C=C/c2ccccc2)=C2SCCCS2)cc1	HSF1 activator 136
CC(=O)/C(=C/N(C)C)Sc1ccc(C)cc1	none
O=C(NCc1ccco1)c1cc(-c2ccccc2)on1	none
COc1cccc(C(=O)Nc2nnc(SCC(=O)NC3CC3)s2)c1	none (no result: Hsp70 act, Tb hexokinase)
CC1Cc2ccccc2N1C(=O)COC(=O)c1ccc(Cl)c(S(=O)(=O)N2CCOCC2)c1 (centres undefined)	none (no result: Hsp70 act, HSF1 activator, HSF1 inh, Tb hexokinase, HSP90 refold inh)
Cc1ccc(S(=O)(=O)N2CCN(C(=O)CN3C(=O)NC4(CCCC4)C3=O)CC2)c(C)c1	none (no result: Hsp70 act, Tb hexokinase, HSP90 refold inh)
COc1cc(C2c3c(oc4ccccc4c3=O)C(=O)N2Cc2ccco2)ccc1O (centres undefined)	none
NC(=O)C(C(=O)/C=C/c1ccc(Cl)cc1)=C1SCCS1	HSF1 activator 210.1 (no result: Hsp70 act)
COC(=O)c1ccccc1NC(=O)Nc1cccs1	HSF1 activator 66
CCCc1cc(C(=O)Nc2ccc(CC)cc2)no1	none (no result: Hsp70 act, Tb hexokinase)
Cc1c(NC(=O)C(C)N2C(=O)C3CCCCC3C2=O)c(=O)n(-c2ccccc2)n1C (centres undefined)	none
COc1ccccc1-c1cc(C(F)(F)F)nc(S(=O)(=O)CCCC(=O)NCc2ccc(F)cc2)n1	HSF1 inh -79.8
COCC(C)NC(=O)/C(=C/c1ccccc1)c1ccccc1 (centres undefined)	HSF1 activator 60
COc1ccc(C(=O)NCc2ccc(-c3nc4ccccc4s3)cc2)cc1	HSF1 activator 60
Cc1cc(Cl)ccc1OCCCC(=O)N1CCOCC1	HSF1 inh -65
CCN(C(=O)CSc1nc2cc(C(=O)OC)ccc2c(=O)n1Cc1ccco1)c1cccc(C)c1	HSF1 activator 143
CC(=O)N1c2ccc(S(=O)(=O)N3CCCC3)cc2CC1C(=O)NCc1ccc(N(C)C)cc1 (centres undefined)	HSF1 activator 57.3 (no result: Hsp70 act, Tb hexokinase)
Cc1ccc(S(=O)(=O)N2CCCC(C(=O)NCc3ccc4c(c3)OCO4)C2)cc1 (centres undefined)	none (no result: Hsp70 act, Tb hexokinase)
